Assay [1] concerns the target T1, Cannabinoid receptor 1 (Homo sapiens, UniProt P21554). The assay can be described thus: Displacement of [3H]CP-55940 from CB1 receptor (unknown origin) by competitive binding assay. For orientation: In a radioligand displacement assay an active substance lowers the binding of a labelled ligand.
For assay [2], the target named is T2, Cannabinoid receptor 2 (Homo sapiens, UniProt P34972). The assay can be described thus: Displacement of [3H]CP-55940 from CB2 receptor (unknown origin) by competitive binding assay.
The species entered for a further assay is Homo sapiens. Kind of assay: Selectivity index, ratio of Ki for CB1 receptor (unknown origin) to Ki for CB2 receptor (unknown origin) by competitive binding assay.
Assay [3] has as its target T2, Cannabinoid receptor 2. The assay can be described thus: Displacement of [3H]CP-55940 from CB2 receptor (unknown origin) at 1 uM by competitive binding assay.
Assay [4] deals with T1, Cannabinoid receptor 1. Kind of assay: Displacement of [3H]CP-55940 from CB1 receptor (unknown origin) at 1 uM by competitive binding assay.
Assay [5] has as its target T2, Cannabinoid receptor 2. The assay can be described thus: Agonist activity at human CB2 receptor expressed in CHO cell membrane assessed as increase in GTPgammaS binding at 10 uM by [35S]GTP-gammaS binding assay. Type of assay: functional, cell membranes. The essentials:
(§1)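 [35S]GTPγS binding in CHO-hCB1 membranes (hCB1R) or CHO-hCB2 membranes (hCB2R). A single 10 μM concentration of ligand was tested for change in [35S]GTPγS binding relative to basal. Agonism was read as a rise above basal, inverse agonism as a fall below basal, and neutral activity as no significant change.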
For orientation: Binding of GTPγS marks nucleotide exchange on a G protein.

Assay [6] addresses T1, Cannabinoid receptor 1. The assay can be described thus: Agonist activity at human CB1 receptor expressed in CHO cell membrane assessed as increase in GTPgammaS binding at 10 uM by [35S]GTP-gammaS binding assay. Type of assay: functional, cell membranes. The essentials: as §1
In assay [7] the target is T1, Cannabinoid receptor 1. The assay can be described thus: Neutral antagonist activity at human CB1 receptor expressed in CHO cell membrane at 10 uM by [35S]GTP-gammaS binding assay. Format: cell membranes. The following applies: filed as antagonist. An outline of the steps:
as §1

Assay [8] deals with T1, Cannabinoid receptor 1. Kind of assay: Inverse agonist activity at human CB1 receptor expressed in CHO cell membrane assessed as reduction in GTPgammaS binding at 10 uM by [35S]GTP-gammaS binding assay. Type of assay: functional, cell membranes. The essentials:
as §1

For assay [9], the target named is T2, Cannabinoid receptor 2. The assay can be described thus: Neutral antagonist activity at human CB2 receptor expressed in CHO cell membrane at 10 uM by [35S]GTP-gammaS binding assay. The following applies: filed as antagonist. Format: cell membranes. An outline of the steps: as §1
Assay [10] deals with T2, Cannabinoid receptor 2. Kind of assay: Inverse agonist activity at human CB2 receptor expressed in CHO cell membrane assessed as reduction in GTPgammaS binding at 10 uM by [35S]GTP-gammaS binding assay. Type of assay: functional, cell membranes. An outline of the steps: as §1
Assay [11] addresses T1, Cannabinoid receptor 1. Kind of assay: Binding affinity to human CB1 receptor expressed in CHO cell membrane at 10 uM by [35S]GTP-gammaS binding assay. Format: cell membranes. The essentials:
as §1

For assay [12], the target named is T2, Cannabinoid receptor 2. Kind of assay: Binding affinity to human CB2 receptor expressed in CHO cell membrane at 10 uM by [35S]GTP-gammaS binding assay. Type of assay: cell membranes. An outline of the steps:
as §1

This note sets out measurements from ChEMBL document CHEMBL4699478, “7-Azaindolequinuclidinones (7-AIQD): A novel class of cannabinoid 1 (CB1) and cannabinoid 2 (CB2) receptor ligands” (Bioorg Med Chem Lett, 2020).

The source made the active and inactive calls. The calls are words filed in the database; no cut-off is given here.

As a reminder, the Ki is a dissociation constant, usually derived from enzyme kinetics or from competition with a known ligand. A higher Ki goes with lower affinity. For orientation: inhibition means the drop in the measured response relative to a control, in per cent.

T2 sequence (P34972 whole entry): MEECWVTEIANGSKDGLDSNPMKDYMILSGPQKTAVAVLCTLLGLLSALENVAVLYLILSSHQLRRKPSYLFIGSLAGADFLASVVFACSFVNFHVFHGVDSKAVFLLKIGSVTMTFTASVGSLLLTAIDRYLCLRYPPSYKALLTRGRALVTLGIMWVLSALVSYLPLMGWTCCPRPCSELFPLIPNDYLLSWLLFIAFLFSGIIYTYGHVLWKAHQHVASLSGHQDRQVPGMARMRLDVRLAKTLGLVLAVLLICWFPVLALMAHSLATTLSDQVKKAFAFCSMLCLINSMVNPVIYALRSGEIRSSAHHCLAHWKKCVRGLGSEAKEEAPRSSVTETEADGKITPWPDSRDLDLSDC
T1 sequence (P21554 whole entry): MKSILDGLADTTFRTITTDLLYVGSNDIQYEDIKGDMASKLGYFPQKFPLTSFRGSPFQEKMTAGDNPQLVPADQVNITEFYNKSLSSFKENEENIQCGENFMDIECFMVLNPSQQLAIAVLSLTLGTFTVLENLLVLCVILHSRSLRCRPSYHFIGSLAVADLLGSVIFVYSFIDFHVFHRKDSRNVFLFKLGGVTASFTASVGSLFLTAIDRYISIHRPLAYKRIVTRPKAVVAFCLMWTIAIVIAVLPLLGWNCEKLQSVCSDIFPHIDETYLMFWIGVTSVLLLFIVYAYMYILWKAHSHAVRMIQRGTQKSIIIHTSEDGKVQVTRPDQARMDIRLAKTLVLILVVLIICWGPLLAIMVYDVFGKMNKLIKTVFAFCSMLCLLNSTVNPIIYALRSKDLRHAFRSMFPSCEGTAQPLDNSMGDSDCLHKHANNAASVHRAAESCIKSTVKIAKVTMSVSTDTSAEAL

With `O=C1/C(=C/c2cn(Cc3ccccc3)c3ncccc23)N2CCC1CC2`, the inhibition constant Ki is 2.9 µM on Cannabinoid receptor 1 [1] and 0.11 µM at Cannabinoid receptor 2 [2]. In the assay filed under Homo sapiens, the Ratio Ki worked out at 26.3. The inhibition on Cannabinoid receptor 2 [3] (filed as antagonist) came to 79.9%; at Cannabinoid receptor 1 [4] it was 15.1%. The result at Cannabinoid receptor 2 [5], on Cannabinoid receptor 1 [6], on Cannabinoid receptor 1 [8] and on Cannabinoid receptor 2 [10] was inactive. Also, the result at Cannabinoid receptor 1 [7] and at Cannabinoid receptor 2 [9] was Active.

For the compound `OC1/C(=C/c2cn(Cc3ccccc3)c3ncccc23)N2CCC1CC2` (racemic), the inhibition on Cannabinoid receptor 2 [3] and on Cannabinoid receptor 1 [4] was 0% each time.

Regarding `O=C1/C(=C/c2cn(CCN3CCOCC3)c3ncccc23)N2CCC1CC2`, the inhibition at Cannabinoid receptor 2 [3] turned out to be 7.92%; at Cannabinoid receptor 1 [4], 0%.

Regarding `COc1ccc(C(=O)c2c(C)n(CCN3CCOCC3)c3cc(I)ccc23)cc1`, the outcome at Cannabinoid receptor 2 [10] (filed as inverse agonist) was Active.

With `O=C1/C(=C/c2cn(Cc3cccc(C(F)(F)F)c3)c3ncccc23)N2CCC1CC2`, the inhibition was 56.7% at Cannabinoid receptor 2 [3] and 42.5% on Cannabinoid receptor 1 [4].

With `O=C1/C(=C/c2cn(Cc3ccc(Br)cc3)c3ncccc23)N2CCC1CC2`, the results for the inhibition constant (Ki) at Cannabinoid receptor 1 [1] and at Cannabinoid receptor 2 [2] were 1.11 µM and 0.625 µM, respectively. In addition, in the assay filed under Homo sapiens, the Ratio Ki was 1.8. Also, the inhibition was 67.6% at Cannabinoid receptor 2 [3] (filed as antagonist) and 74.2% at Cannabinoid receptor 1 [4] (filed as inverse agonist). The outcome at Cannabinoid receptor 1 [8] (filed as inverse agonist) and at Cannabinoid receptor 2 [9] was Active.

As for `O=C1/C(=C/c2cn(Cc3ccc(Cl)cc3)c3ncccc23)N2CCC1CC2`, the inhibitory constant (Ki) on Cannabinoid receptor 1 [1] amounted to 0.704 µM; on Cannabinoid receptor 2 [2], 0.115 µM. Besides, the Ratio Ki in the assay listed under Homo sapiens was 6.1. Further, the inhibition was 74.8% at Cannabinoid receptor 2 [3] (filed as inverse agonist) and 68.9% on Cannabinoid receptor 1 [4] (filed as inverse agonist). Besides, the result at Cannabinoid receptor 1 [8] (filed as inverse agonist) and on Cannabinoid receptor 2 [10] (filed as inverse agonist) was Active.

For the compound `Cc1c(C(=O)NN2CCCCC2)nn(-c2ccc(Cl)cc2Cl)c1-c1ccc(I)cc1`, the result on Cannabinoid receptor 1 [8] (filed as inverse agonist) was Active.

As to `OC1/C(=C/c2cn(Cc3ccc(Cl)cc3)c3ncccc23)N2CCC1CC2` (racemic), the inhibition on Cannabinoid receptor 2 [3] came to 58.5%; on Cannabinoid receptor 1 [4], 58.2%.

On to `O=C1/C(=C/c2cn(Cc3ccc(F)cc3)c3ncccc23)N2CCC1CC2`, for which the Ki on Cannabinoid receptor 1 [1] was found to be 0.218 µM; at Cannabinoid receptor 2 [2] it was 0.0237 µM. For the same compound, the Ratio Ki in the assay filed under Homo sapiens came out at 9.2. The inhibition on Cannabinoid receptor 2 [3] amounted to 100%; at Cannabinoid receptor 1 [4] it was 87.6%. The result on Cannabinoid receptor 1 [11] and at Cannabinoid receptor 2 [12] was Active.

On to `COc1ccc(Cn2cc(/C=C3/C(=O)C4CCN3CC4)c3cccnc32)cc1`, for which the figures for the inhibition on Cannabinoid receptor 2 [3] and on Cannabinoid receptor 1 [4] were 27.5% and 22.4%, respectively.

As to `N#Cc1ccc(Cn2cc(/C=C3/C(=O)C4CCN3CC4)c3cccnc32)cc1`, the inhibition on Cannabinoid receptor 2 [3] was 64.1%; at Cannabinoid receptor 1 [4], 55.7%.

Take `O=C1/C(=C/c2cn(CCN3CCCC3)c3ncccc23)N2CCC1CC2`: the inhibition on Cannabinoid receptor 2 [3] was found to be 56.6%; at Cannabinoid receptor 1 [4] it was 39.4%.
